Screening data (PubChem)
B2AR ag: activates human beta-2 adrenergic receptor causing internalization | P07550 | 0.43% of 340,000 active | response, % (no concentration beside the values) | Am2.2-beta2AR cells, FAP receptor internalization, flow cytometry;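 active means response above a set limit, near 3 SD of response in nonfluorescent compounds, cut at about 42% in these data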
CXCR6 inh: inhibitors of human CXCR6 receptor | 0.36% of 360,000 active | CHO-K1 PathHunter CXCR6 beta-arrestin, luminescence | AID 602244 | O00574 | inhibition, % at 20 µM; in the data active means inhibition above about 34%, passing the limit was not always enough;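 further: antagonist mode with CXCL16 agonist at 10 nM final; 0% = 10 nM CXCL16 with DMSO and 100% = unstimulated wells without agonist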
Target sequence (O00574 whole entry, looked up): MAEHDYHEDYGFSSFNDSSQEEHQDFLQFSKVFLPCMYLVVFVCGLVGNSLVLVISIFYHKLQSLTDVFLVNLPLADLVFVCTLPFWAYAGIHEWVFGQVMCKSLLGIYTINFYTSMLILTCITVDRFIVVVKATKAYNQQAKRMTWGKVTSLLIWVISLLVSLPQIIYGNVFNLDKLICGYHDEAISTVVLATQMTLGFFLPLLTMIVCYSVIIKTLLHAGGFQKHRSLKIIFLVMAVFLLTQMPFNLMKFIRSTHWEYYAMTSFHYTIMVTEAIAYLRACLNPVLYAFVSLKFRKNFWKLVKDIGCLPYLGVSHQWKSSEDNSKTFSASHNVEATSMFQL
EBI2 block: blocks human EBI2 receptor beta-arrestin signaling; inhibition, % at 5 µM; AID 651636; P32249; 0.81% of 360,000 active; EBI2 beta-arrestin recruitment, luminescence, 7a,25-OHC stimulated; in the data active means inhibition above about 38%;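 further: enzyme fragment complementation signal reports receptor beta-arrestin coupling in cells; 0% = agonist plus DMSO wells and 100% = wells without agonist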
Target sequence (P32249 whole entry, looked up, the tested form may be a part): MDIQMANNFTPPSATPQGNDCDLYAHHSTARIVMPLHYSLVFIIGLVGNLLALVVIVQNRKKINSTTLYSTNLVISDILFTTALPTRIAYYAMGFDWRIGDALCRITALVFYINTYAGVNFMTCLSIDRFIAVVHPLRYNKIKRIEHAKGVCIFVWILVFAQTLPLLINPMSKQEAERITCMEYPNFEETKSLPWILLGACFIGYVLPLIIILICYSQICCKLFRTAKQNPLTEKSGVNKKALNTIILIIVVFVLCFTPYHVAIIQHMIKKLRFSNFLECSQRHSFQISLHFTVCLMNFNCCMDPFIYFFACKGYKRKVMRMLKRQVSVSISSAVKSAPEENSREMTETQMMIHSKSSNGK
CCR6 antagonist: blocks CCL20-driven beta-arrestin recruitment at human CCR6; CHO-K1 CCR6 PathHunter beta-arrestin, luminescence, CCL20-stimulated; 0.49% of 340,000 active; P51684; inhibition, % at 20 µM; AID 493098;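 active means compounds whose inhibition of the agonist-driven luminescence signal at 20 µM reaches about 50%, limit read from the data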;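 further: cells stimulated with CCL20 at 14 nM final; plate controls were DMSO with CCL20 for no effect and DMSO without agonist for full effect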
APJ antagonist: blocks the human apelin receptor APJ; inhibition, % at 20 µM; CHO-K1 APJ beta-arrestin complementation, luminescence; P35414; AID 2521; 0.32% of 330,000 active;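 active means inhibition above about 40% at 20 µM, limit read from the data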;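 further: cells challenged with 10 nM apelin-13 agonist together with compound; plate controls were apelin-13 plus DMSO wells for no effect and DMSO wells lacking apelin-13 for full effect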
APJ agonist: activates the human apelin receptor APJ. P35414. CHO-K1 APJ PathHunter beta-arrestin, luminescence; 0% DMSO wells, 100% apelin. activation, % at 20 µM. 0.11% of 330,000 active. AID 2520;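 active means activation more than six SD over the plate average, tested at 20 µM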;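 further: 0% = DMSO alone and 100% = apelin-13 at 10 nM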
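Material: CHO-K1 APJ beta-arrestin complementation cell line; Input: cell density 1000 per well; Incubation: compound stimulation 90 min at 25 °C, detection 60 min; Signal: luminescence from split beta-galactosidase complementation, Galacton Star/Emerald II substrate; Controls: DMSO-only wells as negative, 10 nM Apelin-13 as positive control.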
EBI2 conf: EBI2 (human) antagonism, single concentration confirmation. shares compounds with EBI2 block. EBI2 beta-arrestin luminescence, 7a,25-OHC antagonism. inhibition, % at 5 µM. 29% of 2,400 active;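 active means inhibition of at least 50%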
EBI2 agonist: activates EBI2, counter-screen for EBI2 antagonists | shares compounds with EBI2 block | EBI2-expressing cells, agonist mode, luminescence, 60 min; 0% vehicle, 100% 7α,25-dihydroxycholesterol control | activation, % at 5 µM | 2,400 tested, under 10 active | AID 652000;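 active means activation of at least 50%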
bGal cs: counter-screen for EBI2 antagonists: E. coli beta-galactosidase inhibition. purified beta-galactosidase, luminescent Galacton Star, 15 min. shares compounds with EBI2 block. inhibition, % at 5 µM. AID 652176. 1% of 2,400 active;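 active means replicate-average signal at least 3 plate SD below neutral wells, shown as high inhibition, flagging enzyme-inhibiting false positives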;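 further: 0% = DMSO wells with enzyme and 100% = wells lacking enzyme; higher means stronger loss of beta-gal luminescence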
* marks the source's active call; other numbers are inactive results; nt = not tested or not shown. Shown are actives, neighbours in structure and some others; about 1.8% of the full set was active somewhere.

SMILES	B2AR ag	CXCR6 inh	EBI2 block	CCR6 antagonist	APJ antagonist	APJ agonist	EBI2 conf	EBI2 agonist	bGal cs
COc1ccccc1C(=O)N1CCN(C(=O)c2oc3c(C)c(C)ccc3c2C)CC1	nt	-16.4	51.3*	nt	nt	nt	43.3	0.1	-20.0
O=C(CCC(=O)OCC(=O)c1ccc(Br)cc1)NC1CCCCC1	1.9	-0.1	-1.8	12.3	17.2	-7.0	nt	nt	nt
CC(C)(C)c1csc(NC(=O)Nc2ccccc2)n1	11.1	-4.4	42.7*	-1.6	-22.8	0.9	31.7	-1.2	-10.0
NC(=O)NCC(=O)N1CCN(S(=O)(=O)c2ccc(Cl)s2)CC1	2.2	1.2	2.0	0.2	-2.0	-2.0	nt	nt	nt
CC(=O)N1CCC(O)(c2cccc(C(F)(F)F)c2)CC1	7.4	-1.4	-1.5	4.9	14.8	2.1	nt	nt	nt
Cc1nc2ccccc2c2oc(C(=O)N3CCN(C4CCCCC4)CC3)cc12	-15.2	-8.4	86.9*	7.5	-48.4	0.3	76.7*	1.2	3.1
CCc1nc2ccc(C(=O)NCCOc3ccc(OC)cc3)cn2c1N(CC)CCOC	nt	-3.4	45.2*	nt	nt	nt	37.0	1.6	0.4
NNc1nc(-c2ccccc2Cl)c2cc(Br)ccc2n1	4.0	11.3	5.9	26.1	16.5	-7.4	nt	nt	nt
O=c1ccc2ccc(OCc3ccccc3)cc2o1	-6.1	6.6	13.6	4.5	-0.5	-5.3	nt	nt	nt
O=C(COc1ccc2ccccc2c1)N1CCN(c2ccccc2O)CC1	-4.2	-7.6	71.3*	-14.3	-1.6	-2.6	61.6*	-0.4	-8.1
COc1cc2nc(CN3CCN(S(=O)(=O)c4ccc(Cl)cc4)CC3)[nH]c(=O)c2cc1OC	7.1	8.1	55.9*	4.8	13.9	0.6	30.7	1.5	3.7
CC1(C)CC(=O)C(C=Nc2ccc(O)c(N=CC3=C(O)CC(C)(C)CC3=O)c2)=C(O)C1	-5.2	22.5	-3.4	-13.8	-11.4	0.0	nt	nt	nt
c1ccc(C[C@H]2CN=C(Nc3ccccc3)N2CC2CCCC2)cc1	nt	1.7	2.6	nt	nt	nt	nt	nt	nt
Cc1ccccc1N=C(c1ccccc1)C1C(=O)c2ccccc2C1=O	nt	19.2	5.6	nt	nt	nt	nt	nt	nt
O=C1OC(c2ccccc2)Cc2cc(C(=O)N3CCN(c4ccc(F)cc4)CC3)ccc21 (configuration not stated)	-0.8	-1.3	90.0*	1.2	5.2	1.1	58.1*	1.0	8.0
CCN(CC)CCSc1nnc2c3cc(F)ccc3n(Cc3ccccc3)c2n1	-3.9	5.5	56.0*	7.7	3.7	-1.8	21.0	-0.2	5.8
CC(C)C[C@@H](CN1CCC[C@@H]1CN1C(=S)NC[C@@H]1Cc1ccc(O)cc1)N1C[C@H](Cc2ccc(O)cc2)N(CCc2ccccc2)C1=S	nt	1.4	74.0*	nt	nt	nt	18.8	0.1	-11.3
Cc1ccc(N2C(=O)c3cccc4c([N+](=O)[O-])ccc(c34)C2=O)c2cccnc12	17.5	2.8	43.0	20.8	-15.6	3.2	nt	nt	nt
CCOC(=O)C1CCN(C(=O)c2cc3ccc(OC)cc3[nH]2)CC1	11.8	-7.0	38.5*	-2.7	1.7	-3.0	24.6	0.9	6.7
COC(=O)/C=C1\SC(=Nc2ccccc2)NC1=O	2.6	8.4	52.3*	11.1	14.7	-2.2	59.4*	-0.8	-11.8
CC1(C(=O)Nc2cccc(OC(F)(F)F)c2)Cc2c(-c3ccc4c(c3)OCO4)ccnc2O1 (configuration not stated)	nt	-0.7	-1.7	nt	nt	nt	nt	nt	nt
CN(C)C(=O)CCc1ccc2c3c([nH]c2c1)[C@]1(CCc2ccccc2)[C@@H](C(=O)N2CCCCC2)C[C@H](CC(=O)NCc2cccc(C(F)(F)F)c2)C(=O)N1CC3	7.1	8.6	42.4*	13.9	nt	nt	33.2	-1.2	-22.7
Cc1ccsc1CNC(=O)C1(C)CCN1C(C)C (configuration not stated)	nt	-1.9	-5.6	nt	nt	nt	nt	nt	nt
FC(F)(F)c1cccc(NC(=S)Nc2ccc(Cl)cc2Cl)c1	16.3	-9.7	-4.4	4.8	-6.7	0.2	nt	nt	nt
CCOc1ccc(C(C)=O)cc1COC(=O)c1ccccc1C(=O)N(C)Cc1ccccc1	3.3	11.6	10.0	16.6	-39.4	-4.1	nt	nt	nt
SMILES	B2AR ag	CXCR6 inh	EBI2 block	CCR6 antagonist	APJ antagonist	APJ agonist	EBI2 conf	EBI2 agonist	bGal cs
Cc1c(C(=O)N2CCN(C(c3ccccc3)c3ccccc3)CC2)oc2ccccc12	8.3	-1.4	87.3*	17.8	8.7	-3.9	40.3	-0.7	-5.0
CC1(C(=O)Nc2ccc3c(c2)OCCO3)CSCC(=O)N1C1CC1 (configuration not stated)	nt	nt	-2.1	nt	nt	nt	nt	nt	nt
COc1ccccc1C(=O)N/C(=C\c1cn(S(=O)(=O)N(C)C)c2ccccc12)C(=O)N1CCN(C)CC1	nt	2.8	2.8	nt	nt	nt	nt	nt	nt
COC(=O)c1cc(=O)n(Cc2ccc3c(c2)OCO3)c(=Nc2ccccc2)s1	4.1	8.9	52.9*	3.2	18.5	-7.3	57.7*	-1.1	-15.3
O=C(Nc1ncc2c(n1)CC(c1ccccc1)CC2=O)c1ccco1 (configuration not stated)	-18.1	-5.4	-3.8	5.7	-8.4	-0.2	nt	nt	nt
COC(=O)C1CCN(C(=O)/C=C/c2ccc3c(c2)OCO3)CC1	2.5	4.8	57.4*	6.9	1.4	0.5	39.1	-0.6	-9.3
CCOC(=O)N1CCN(C(=O)/C=C/c2ccc3c(c2)OCO3)CC1	-7.9	-3.5	59.3*	6.1	-1.3	-3.8	61.3*	-1.0	-15.0
N#Cc1ccccc1S(=O)(=O)N1CCN(C(=O)c2cc3c(s2)CCC3)CC1	-4.1	7.3	9.4	4.9	14.4	-1.7	nt	nt	nt
COc1ccc(NC(=O)CCN2CCN(S(=O)(=O)c3cc(Cl)ccc3Cl)CC2)cc1	-4.3	1.6	47.7*	-0.5	-1.2	-0.8	26.5	-0.7	-6.1
Cc1cc2nc(-c3ccc(SCC(=O)Nc4nccs4)nc3)[nH]c2cc1C	13.0	-7.0	54.6*	8.2	nt	nt	45.0	-0.3	-11.4
COC1C=CC(CNC(=O)c2cc3c(=O)n4cccc(C)c4nc3n2C)(OC)O1 (configuration not stated)	-0.4	24.6	49.4*	12.8	-10.4	-2.4	-8.1	1.5	5.6
CN(C(=O)c1cccc(NC(=O)Cc2cccc(NC(=O)C3CCN(C(=O)C4CCC4)CC3)c2)c1)C1CC1	-5.1	2.9	0.6	-3.5	nt	nt	nt	nt	nt
CCc1cc(-c2nc(N)ncc2-c2ccc(Br)cc2)c(O)cc1OC	-4.1	4.4	76.7*	-6.8	6.7	-0.7	48.3	-0.7	-5.9
COc1ccc(-c2nc3c4c(ncn3n2)-c2ccccc2CC42CCCC2)cc1	8.9	9.9	2.7	8.6	-11.8	-0.9	nt	nt	nt
